We go through one compound from PubChem BioAssay AID624121 (Johns Hopkins Ion Channel Center, 2012).

The inhibition is how much of the control response was suppressed.

This assay addresses Potassium channel subfamily K member 9 (Homo sapiens) (UniProt Q9NPC2). The assay can be described thus: KCNK9 current inhibition, whole-cell recording, SAR follow-up, manual electrophysiology (AID 624121). As to conditions: HEK293 KCNK9 stable, whole-cell patch clamp current; at 1 µM; stronger effect = higher value. The method, boiled down: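 Measure: percent current inhibition at -20 mV versus current in 5 mM K+ bath. Test system: inducible KCNK9-expressing HEK293 cell line. Doses: one dose, 1 µM. Signal: whole-cell patch clamp current at -20 mV. Timing: induction 16–24 h pre-recording, 30 s ramp interval.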

Sequence of Potassium channel subfamily K member 9 (Homo sapiens) (Q9NPC2 whole entry, looked up): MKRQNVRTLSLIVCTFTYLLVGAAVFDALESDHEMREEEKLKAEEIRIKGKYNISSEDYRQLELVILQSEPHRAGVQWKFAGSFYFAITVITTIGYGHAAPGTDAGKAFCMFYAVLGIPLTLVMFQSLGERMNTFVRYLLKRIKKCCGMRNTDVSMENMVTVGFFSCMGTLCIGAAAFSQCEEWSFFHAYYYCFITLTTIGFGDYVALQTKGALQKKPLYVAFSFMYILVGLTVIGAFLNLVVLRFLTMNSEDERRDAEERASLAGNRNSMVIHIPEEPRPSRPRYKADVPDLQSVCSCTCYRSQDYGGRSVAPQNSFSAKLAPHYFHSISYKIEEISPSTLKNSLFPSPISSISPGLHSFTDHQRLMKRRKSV

Consider `C[C@@H]([C@@H]1CC2CC[C@H]1C2)n1c(-c2ccco2)n[nH]c1=S`, for which the inhibition was 55.2%.
